Laboratory results from ChEMBL document CHEMBL4219232, “Discovery of novel serine palmitoyltransferase inhibitors as cancer therapeutic agents” (Bioorg Med Chem, 2018).
≈ marks a conversion by molar mass, not a printed value.

Columns and labels:
HCC4006 = experiment: Growth inhibition of human HCC4006 cells assessed as inflection point after 5 days by cell-titer-glo luminescent cell viability assay; format: functional
In short: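 HCC4006 cells were grown in RPMI with 10% FBS and penicillin/streptomycin, seeded at 250 cells/well and cultured overnight. Cells were then exposed to compound for 5 days, and the medium was replaced with CellTiter-Glo reagent for a luminescence read. The IP is the concentration at the inflection point of the dose-response curve, n = 2.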

[1] = Clearance in human liver microsomes in presence of NADPH; format: ADME, microsome; conditions: read-out: CLH
In short: (§1)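 Metabolic clearance was measured in human or mouse liver microsomes with NADPH, n = 2, in μL/min/mg.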

[2] = Clearance in mouse liver microsomes in presence of NADPH; format: ADME, microsome; conditions: read-out: CLH; in short: as §1
[3] = Oral bioavailability in non-fasted mouse at 1 mg/kg administered as cassette dosing by LC/MS/MS analysis; format: ADME, organism-based; conditions: in vivo
In short: (§2)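 Non-fasted mice received compounds as cassettes, intravenously at 0.1 mg/kg (10 compounds per cassette) or orally at 1 mg/kg (5 compounds per cassette). Blood was collected and centrifuged to plasma. Plasma was deproteinized with acetonitrile and centrifuged before analysis. Parameters are means of n = 3.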

[4] = Inhibition of SPT in human HCC4006 cells assessed as reduction in ceramide content after 24 hrs in presence of C16-ceramide-d31/C14-phosphatidylcholine-d72 by LC/MS analysis; conditions: HCC4006, 24 h
[5] = Growth inhibition of human PL21 cells after 5 days by cell-titer-glo luminescent cell viability assay; format: functional; conditions: for IC50: Homo sapiens, PL-21, 120 h
[6] = Thermodynamic solubility in Japanese pharmacopoeia disintegration test solution 2 at 6.8; format: physicochemical; conditions: Japanese pharmacopoeia disintegration test solution 2, pH 6.8; read-out: Therm_solubility
In short: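 Thermodynamic solubility was measured in Japanese Pharmacopoeia disintegration test solution 2 at pH 6.8.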

[7] = Volume of distribution at steady state in non-fasted mouse at 0.1 mg/kg, iv administered as cassette dosing by LC/MS/MS analysis; format: ADME, organism-based; conditions: in vivo, read-out: Vdss; in short: as §2
[8] = Total clearance in non-fasted mouse at 0.1 mg/kg, iv administered as cassette dosing by LC/MS/MS analysis; format: ADME, organism-based; conditions: in vivo; in short: as §2
[9] = Cmax in non-fasted mouse at 1 mg/kg, po administered as cassette dosing by LC/MS/MS analysis; format: ADME, organism-based; design: dose 1 mg/kg, route oral; conditions: in vivo; in short: as §2
[10] = Tmax in non-fasted mouse at 1 mg/kg, po administered as cassette dosing by LC/MS/MS analysis; format: ADME, organism-based; conditions: in vivo; in short: as §2
[11] = AUC in non-fasted mouse at 1 mg/kg, po administered as cassette dosing by LC/MS/MS analysis; format: ADME, organism-based; conditions: in vivo; in short: as §2
[12] = MRT in non-fasted mouse at 1 mg/kg, po administered as cassette dosing by LC/MS/MS analysis; format: ADME, organism-based; conditions: in vivo; in short: as §2
Mus musculus [13] = experiment: In vivo inhibition of SPT in tumors of human HCC1806 cells xenografted in mouse assessed as reduction in 3-KDS levels at 10 mg/kg, po measured after 8 hrs post dose by LC/MS analysis relative to control; format: functional
In short: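 HCC1806 breast cancer xenograft mice were dosed orally at 10 mg/kg. Tumor 3-KDS was quantified by LC/MS 8 h after dosing and compared with vehicle. Data are mean ± SD, n = 5, analysed by Dunnett's test.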

[14] = Antitumor activity against human PL21 cells xenografted in mouse at 10 mg/kg, po administered every other day for 2 weeks relative to control; format: functional
In short: (§3)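 PL-21 xenograft mice, n = 6 per group. Compound was suspended in 0.5% aqueous methylcellulose and given orally every other day for two weeks at 10 or 30 mg/kg. Tumor volume and body weight were followed. T/C is the median tumor weight of the treated group divided by that of the control group.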

[15] = Antitumor activity against human PL21 cells xenografted in mouse at 30 mg/kg, po administered every other day for 2 weeks relative to control; format: functional; in short: as §3
Mus musculus [16] = experiment: Toxicity in mouse xenografted with human PL21 cells assessed as body weight loss at 10 to 30 mg/kg, po administered every other day for 2 weeks; format: organism-based; conditions: in vivo, 336 h; in short: as §3
[17] = Permeability of the compound from apical to basolateral side at pH 7.8 by PAMPA
[18] = target: T1, Serine palmitoyltransferase 2 (Homo sapiens, UniProt O15270); experiment: Inhibition of human SPT2 transfected in Freestyle293 cells using L-serine and palmitoyl-CoA as substrate preincubated for 60 mins followed by substrate addition measured after 15 mins by mass spectrometric analysis; format: cell-based
T1 sequence (O15270 whole entry): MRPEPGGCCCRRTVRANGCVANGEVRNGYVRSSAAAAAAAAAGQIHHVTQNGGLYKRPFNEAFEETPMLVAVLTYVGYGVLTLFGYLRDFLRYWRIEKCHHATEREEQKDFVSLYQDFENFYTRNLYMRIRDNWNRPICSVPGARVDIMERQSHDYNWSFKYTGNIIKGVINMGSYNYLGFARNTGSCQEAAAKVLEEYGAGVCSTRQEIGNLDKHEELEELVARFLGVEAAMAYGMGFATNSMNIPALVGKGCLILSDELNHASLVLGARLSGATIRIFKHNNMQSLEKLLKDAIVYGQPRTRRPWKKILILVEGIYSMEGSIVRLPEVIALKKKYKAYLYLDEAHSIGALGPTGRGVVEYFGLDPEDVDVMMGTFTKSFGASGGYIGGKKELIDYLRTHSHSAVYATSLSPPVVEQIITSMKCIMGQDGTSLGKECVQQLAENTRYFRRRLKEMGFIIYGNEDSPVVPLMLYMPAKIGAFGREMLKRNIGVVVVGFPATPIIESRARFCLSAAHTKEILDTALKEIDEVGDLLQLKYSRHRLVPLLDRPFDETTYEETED

COc1ccc(C(=O)N2CCC(NC(=O)c3ccccc3Cl)c3ccc(Cl)cc32)cc1OC (stereo not given) gave an IP (HCC4006) of 500 nM, a microsomal CLint [1] of 132 µL/min/mg and a microsomal CLint [2] of 216 µL/min/mg.
In the case of COc1cc(C(=O)N2CC[C@H](NC(=O)c3ccccc3OC(F)(F)F)c3c2cnn3C(C)C)cnc1OC, the IP (HCC4006) is reported as 3.9 nM, the microsomal CLint [1] is reported as 6 µL/min/mg and the microsomal CLint [2] is reported as 5 µL/min/mg. The bioavailability [3] was 53%, the IC50 [4] was 2.4 nM and the Imax [5] was over 90%. It also gave an IC50 [5] of 4.1 nM, a solubility thermodynamic [6] of 24 µg/mL (≈ 45 µM) and a Vd [7] of 1.13 L/kg. The clearance [8] was 15.9 mL/min/kg, the Cmax [9] was 309 ng/mL and the Tmax [10] was 30 min. It also gave an AUC [11] of 572 ng·h/mL, an MRT [12] of 1.4 h and an inhibition in vivo at 10 mg/kg (Mus musculus [13]) of 40%. The T/C [14] was 52%, the T/C [15] was 38% and the Activity (Mus musculus [16]) was “Non-Toxic”. It also gave a Papp [17] of 16.7 ×10⁻⁶ cm/s.
Compound COc1ccc(C(=O)N2CCC(Nc3ccc(Cl)cc3)c3ccc(Cl)cc32)cc1OC (stereo not given) has an IP (HCC4006) of 12000 nM.
COc1ccc(C(=O)N2CC[C@H](NC(=O)c3ccccc3Cl)[C@@H](c3ccccc3)C2)cc1OC showed an IP (HCC4006) of over 30000 nM.
COc1ccc(C(=O)N2CC[C@@H](NC(=O)c3ccccc3Cl)[C@@H](c3ccccc3)C2)cc1OC gave an IP (HCC4006) of 14 nM, a microsomal CLint [1] of 21 µL/min/mg and a microsomal CLint [2] of 245 µL/min/mg. For the same compound, the bioavailability [3] was under 1%.
With Cn1nc(C(F)(F)F)cc1C(=O)N[C@@H]1CCN(C(=O)c2cc(Cl)c3nccnc3c2)C[C@@H]1c1ccccc1 the IP (HCC4006) was 11 nM, the microsomal CLint [1] was under 1 µL/min/mg and the microsomal CLint [2] was 60 µL/min/mg. For the same compound, the bioavailability [3] was 56%, the IC50 [4] was 2.3 nM and the Imax [5] was over 90%. The IC50 [5] was 11 nM, the solubility thermodynamic [6] was 8 µg/mL (≈ 14.7 µM) and the Vd [7] was 0.75 L/kg. The clearance [8] was 8.45 mL/min/kg, the Cmax [9] was 282 ng/mL and the Tmax [10] was 72 min. It also gave an AUC [11] of 1110 ng·h/mL, an MRT [12] of 2.7 h and an inhibition in vivo at 10 mg/kg (Mus musculus [13]) of 40%. For the same compound, the Papp [17] was 20.3 ×10⁻⁶ cm/s.
COc1ccc(C(=O)N2CC[C@H](NC(=O)c3ccccc3Cl)[C@H](c3ccccc3)C2)cc1OC showed an IP (HCC4006) of 3800 nM.
For COc1ccc(C(=O)N2CC[C@@H](NC(=O)c3ccccc3Cl)[C@H](c3ccccc3)C2)cc1OC, the IP (HCC4006) was 570 nM.
COc1cc(C(=O)N2CC[C@@H](NC(=O)c3ccccc3OC(F)(F)F)c3c2cnn3C(C)C)cnc1OC showed an IP (HCC4006) of over 30000 nM.
In the case of COc1ccc(C(=O)N2CCC(NC(=O)c3ccccc3Cl)C(c3ccccc3)C2)cc1OC (mixture of isomers), the IP (HCC4006) is reported as 41 nM.
With COc1cc(C(=O)N2CCC(NC(=O)c3ccccc3OC(F)(F)F)c3c2cnn3C(C)C)cnc1OC (racemic) the IP (HCC4006) was 23 nM, the microsomal CLint [1] was 15 µL/min/mg and the bioavailability [3] was 25%.
COc1ccc(C(=O)N2CCC(NC(=O)c3ccccc3Cl)c3c2cnn3C)cc1OC (racemic) showed an IP (HCC4006) of 250 nM, a microsomal CLint [1] of 6 µL/min/mg and a microsomal CLint [2] of 6 µL/min/mg. For the same compound, the bioavailability [3] was 28%.
Work on CCCCCCC(=O)CCCCCC/C=C/C[C@@H](O)[C@H](O)[C@@](N)(CO)C(=O)O [MYRIOCIN] yielded an IC50 [18] of 0.13 nM, an IP (HCC4006) of 2.1 nM and an IC50 [4] of 1.5 nM. It also gave an Imax [5] of over 90% and an IC50 [5] of 7.8 nM.
